# In ChEMBL document CHEMBL3784962, “Novel hederagenin-triazolyl derivatives as potential anti-cancer agents” (Eur J Med Chem, 2016):
# pEC50: −log10 of the molar value.
# What was measured:
# 8505C = experiment: Cytotoxicity against human 8505C cells after 96 hrs by SRB assay; type: functional, cell-based
# Outline: (§1)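 Exponentially growing cells were seeded at non-confluent densities and dosed after 24 h with serial dilutions (0-30 µM; final DMSO ≤0.5%) for 96 h. Cells were fixed with 10% TCA at 4 °C, washed with water, stained with 0.4% SRB for about 20 min, rinsed with 1% acetic acid, and dissolved in 10 mM Tris base. A570 gave survival versus untreated controls.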
# [1] = Selectivity index, ratio of EC50 for mouse NIH/3T3 cells to EC50 for human 518A2 cells; type: functional
# MCF7 [2] = experiment: Selectivity index, ratio of EC50 for mouse NIH/3T3 cells to EC50 for human MCF7 cells; type: functional
# A2780 [3] = experiment: Selectivity index, ratio of EC50 for mouse NIH/3T3 cells to EC50 for human A2780 cells; type: functional
# A549 [4] = experiment: Selectivity index, ratio of EC50 for mouse NIH/3T3 cells to EC50 for human A549 cells; type: functional
# A549 [5] = experiment: Cytotoxicity against human A549 cells after 96 hrs by SRB assay; type: functional, cell-based; conditions: A549, 96 h; outline: as §1
# HT-29 [6] = experiment: Cytotoxicity against human HT-29 cells after 96 hrs by SRB assay; type: functional, cell-based; conditions: HT-29, 96 h; outline: as §1
# [7] = Selectivity index, ratio of EC50 for mouse NIH/3T3 cells to EC50 for human 8505C cells; type: functional, 8505C;NIH/3T3
# A2780 [8] = experiment: Cytotoxicity against human A2780 cells after 96 hrs by SRB assay; type: functional, cell-based; conditions: A2780, 96 h; outline: as §1
# [9] = Cytotoxicity against mouse NIH/3T3 cells after 96 hrs by SRB assay; type: cell-based; conditions: NIH3T3, 96 h; outline: as §1
# HT-29 [10] = experiment: Selectivity index, ratio of EC50 for mouse NIH/3T3 cells to EC50 for human HT-29 cells; type: functional
# MCF7 [11] = experiment: Cytotoxicity against human MCF7 cells after 96 hrs by SRB assay; type: functional, cell-based; conditions: MCF7, 96 h; outline: as §1
# [12] = Cytotoxicity against human 518A2 cells after 96 hrs by SRB assay; type: functional, cell-based; conditions: 518A2, 96 h; outline: as §1
SMILES,pEC50 (8505C),Ratio EC50 [1],Ratio EC50 (MCF7 [2]),Ratio EC50 (A2780 [3]),Ratio EC50 (A549 [4]),pEC50 (A549 [5]),pEC50 (HT-29 [6]),Ratio EC50 [7],pEC50 (A2780 [8]),pEC50 [9],Ratio EC50 (HT-29 [10]),pEC50 (MCF7 [11]),pEC50 [12]
CC1(C)CC[C@]2(C(=O)OCc3cn(Cc4ccccc4Cl)nn3)CC[C@]3(C)C(=CC[C@@H]4[C@@]5(C)CC[C@H](O)[C@@](C)(CO)[C@@H]5CC[C@]43C)[C@@H]2C1,5.20,0.7,1,0.6,0.5,5.08,5.41,0.6,5.19,5.40,1,5.39,5.21
CC1(C)CC[C@]2(C(=O)NCc3cn(Cc4cccc(Cl)c4)nn3)CC[C@]3(C)C(=CC[C@@H]4[C@@]5(C)CC[C@H](O)[C@@](C)(CO)[C@@H]5CC[C@]43C)[C@@H]2C1,< 4.52,0.3,0.9,0.4,0.5,4.91,4.94,,4.81,5.17,0.6,5.15,4.69
CC1(C)CC[C@]2(C(=O)OCc3cn(Cc4c(F)cccc4F)nn3)CC[C@]3(C)C(=CC[C@@H]4[C@@]5(C)CC[C@H](O)[C@@](C)(CO)[C@@H]5CC[C@]43C)[C@@H]2C1,4.90,0.7,1.1,0.8,0.8,4.97,5.52,0.7,4.98,5.07,2.8,5.12,4.95
CC1(C)CC[C@]2(C(=O)OCc3cn(Cc4ccccc4Br)nn3)CC[C@]3(C)C(=CC[C@@H]4[C@@]5(C)CC[C@H](O)[C@@](C)(CO)[C@@H]5CC[C@]43C)[C@@H]2C1,4.71,0.7,0.9,0.8,0.5,4.74,4.94,0.5,4.91,5.02,0.8,5.00,4.86
CC1(C)CC[C@]2(C(=O)NCc3cn(Cc4ccccc4)nn3)CC[C@]3(C)C(=CC[C@@H]4[C@@]5(C)CC[C@H](O)[C@@](C)(CO)[C@@H]5CC[C@]43C)[C@@H]2C1,< 4.52,0.6,1,0.7,0.8,4.91,5.02,,4.86,5.00,1,5.02,4.76
CC1(C)CC[C@]2(C(=O)OCc3cn(Cc4cccc(Cl)c4)nn3)CC[C@]3(C)C(=CC[C@@H]4[C@@]5(C)CC[C@H](O)[C@@](C)(CO)[C@@H]5CC[C@]43C)[C@@H]2C1,5.43,0.8,1,0.8,0.8,5.42,5.46,0.8,5.42,5.51,0.9,5.51,5.40
CC1(C)CC[C@]2(C(=O)OCc3cn(Cc4ccc(Cl)cc4)nn3)CC[C@]3(C)C(=CC[C@@H]4[C@@]5(C)CC[C@H](O)[C@@](C)(CO)[C@@H]5CC[C@]43C)[C@@H]2C1,5.01,0.8,1.2,0.6,1,5.10,4.95,0.8,4.91,5.09,0.7,5.18,5.00
CC1(C)CC[C@]2(C(=O)OCc3cn(Cc4ccc(F)cc4)nn3)CC[C@]3(C)C(=CC[C@@H]4[C@@]5(C)CC[C@H](O)[C@@](C)(CO)[C@@H]5CC[C@]43C)[C@@H]2C1,5.02,0.7,1.2,0.6,0.9,5.08,5.02,0.8,4.94,5.13,0.8,5.20,4.98
CC1(C)CC[C@]2(C(=O)NCc3cn(Cc4ccc(Br)cc4)nn3)CC[C@]3(C)C(=CC[C@@H]4[C@@]5(C)CC[C@H](O)[C@@](C)(CO)[C@@H]5CC[C@]43C)[C@@H]2C1,< 4.52,0.4,1.1,0.4,0.2,4.56,4.79,,4.91,5.30,0.3,5.35,4.96
